Published values pooled from the literature.
Lines come from different studies, so protocols differ.
CYP3A7: Cytochrome P450 3A7 (CYP3A7, Homo sapiens, UniProt P24462)

| Structure (SMILES) | target or system | assay | system | setting | quantity | value |
| --- | --- | --- | --- | --- | --- | --- |
| Cc1cnc(C(=O)N[C@H]2CCCCC/C=C\[C@@H]3C[C@@]3(C(=O)NS(=O)(=O)C3CC3)NC(=O)[C@@H]3C[C@@H](Oc4nc5ccccc5c5ccccc45)CN3C2=O)cn1 | CYP3A7 | enzyme activity, inhibitor |  | pH 7.4, with preincubation | KI (inactivation) | 4.66 µM |
| Cc1ccc(Cn2cc(C(=O)NN)c(=O)c3cc(Oc4ccccc4)ccc32)cc1 |  | metabolic stability | male rat, liver microsomes | 1 µM, 30 min | compound remaining | > 99% |
| Cc1ccnc2c1NC(=O)c1cccnc1N2C1CC1 | MT4 | cell growth or viability, MTT |  | 5 days | CC50 | > 4 µg/mL |
| N#Cc1cnn2c(NC3CC3)cc(Nc3cc(-n4cnnc4)ccc3F)nc12 |  | metabolic stability | male CD-1 mouse, liver microsomes | 5 µM, 30 min, pH 7.4 | compound remaining | 100% |
| O=[N+]([O-])c1ccc(/C=N/c2c(-c3ccccc3)nc3ccc(Cl)cn23)cc1 | MT4 | cell growth or viability, MTT |  | 5 days | CC50 | > 125 µg/mL |
| N#Cc1cnn2c(NC3CC3)cc(Nc3ccc(N4CCC[C@H](N)C4)c(-n4cnnc4)c3)nc12 |  | metabolic stability | male CD-1 mouse, liver microsomes | 5 µM, 30 min, pH 7.4 | compound remaining | 98% |
| CC(C)(C)OC(=O)N[C@H]1CCCCC/C=C\[C@@H]2C[C@@]2(C(=O)NS(=O)(=O)C2CC2)NC(=O)[C@@H]2C[C@@H](OC(=O)N3Cc4cccc(F)c4C3)CN2C1=O | CYP3A7 | enzyme activity, inhibitor, fluorescence |  | 20 µM, 10 min, pH 7.4 | inhibition | ≥ 50% |
| N#C[C@@]12C[C@@H]1[C@@H](n1cnc3c(N[C@@H](C4CCC4)C4CC4)nc(I)nc31)[C@H](O)[C@@H]2O |  | metabolic stability | mouse, liver microsomes | 1 h | compound remaining | 72.6% |
| COC[C@H]1C[C@@H](c2ncc(-c3ccc4c(c3)COc3cc5c(ccc6nc([C@@H]7CC[C@H](C)N7C(=O)[C@@H](NC(=O)OC)C(C)C)[nH]c65)cc3-4)[nH]2)N(C(=O)[C@H](NC(=O)OC)c2ccccc2)C1 | CYP3A7 | enzyme activity, inhibitor, fluorescence |  | 20 µM, 10 min, pH 7.4 | inhibition | ≥ 50% |
| C[C@@H](N)CN(C)c1ccc(Nc2cc(NC3CC3)n3ncc(C#N)c3n2)cc1-n1cnnc1 |  | metabolic stability | male CD-1 mouse, liver microsomes | 5 µM, 30 min, pH 7.4 | compound remaining | 84% |
| O=[N+]([O-])c1ccccc1/C=N/c1c(-c2ccccc2)nc2ccc(Cl)cn12 | MT4 | cell growth or viability, MTT |  | 5 days | CC50 | > 125 µg/mL |
| C=C[C@@H]1C[C@]1(NC(=O)[C@@H]1C[C@@H](Oc2ncc(OC)c3ccc(Cl)cc23)CN1C(=O)[C@@H](NC(=O)OC(C)(C)C)C(C)(C)C)C(=O)NS(=O)(=O)C1CC1 | CYP3A7 | enzyme activity, inhibitor, fluorescence |  | 20 µM, 10 min, pH 7.4 | inhibition | ≥ 50% |
